In ChEMBL document CHEMBL1124188, “Soft drugs. 7. Soft beta-blockers for systemic and ophthalmic use” (J Med Chem, 1988):

Assays:
Homo sapiens [1] = organism: Homo sapiens; assay: In vitro hydrolytic rate constant determined in human blood; type: ADME
In short: (§1)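 Compounds were placed in human blood, and samples were withdrawn over time. Each sample was mixed at once with ice-cold acetonitrile and centrifuged. The supernatant was analysed by reverse-phase C18 HPLC with variable-wavelength UV detection. Disappearance was treated as pseudo-first-order. Values are the mean of at least four runs ± SE of the mean.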

[2] = (§2) Half life period determined in human blood; type: ADME, organism-based; in short: as §1
Homo sapiens [3] = organism: Homo sapiens; assay: as §2; type: ADME, organism-based; conditions: in vitro; in short: as §1

SMILES	K (Homo sapiens [1]) [min⁻¹]	half-life ([2]; human blood) [min]	T1/2 (Homo sapiens [3]) [min]	half-life [2] [min]
CC(C)NCC(O)COc1ccc(CC(=O)OCC(=O)OC2CCCCC2)cc1 (centres undefined)	0.154	4.5		
CC(C)NCC(O)COc1ccc(CC(=O)OCC23CC4CC(CC(C4)C2)C3)cc1 (centres undefined)	0.015	46.2		
CC(C)NCC(O)COc1ccc(CC(=O)OC2CC3CCC2(C)C3(C)C)cc1 (centres undefined)	0.0009	770		
CC(C)NCC(O)COc1ccc(CC(=O)OC2CC3CCC2C3)cc1 (stereo in doubt; 3e)	35000		19.8	
CC(C)NCC(O)COc1ccc(CC(=O)OC2CC3CCC2C3)cc1 (stereo in doubt; 3f)	0.02	34.6		
CC(C)NCC(O)COc1ccc(CC(=O)OCCC23CC4CC(CC(C4)C2)C3)cc1 (centres undefined) [ADAPROLOL]	0.1			6.9
COC(=O)CCc1ccc(OCC(O)CNC(C)C)cc1 (centres undefined) [ESMOLOL]	0.0033		210	
